Test [1] is filed under the species Rattus norvegicus. Kind of test: Cataleptogenic effect in rats. It is filed as functional. An outline of the steps: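 Rats scored on a vertical wire grid hourly 1–6 h after dosing; catalepsy counted when immobility lasted at least 15 s.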
A further test is filed under the species Mus musculus. Kind of test: Antagonism of methyl phenidate-induced gnawing behavior in mice. It is filed as functional. An outline of the steps:
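Test compound given ip (or sc) 2 h before methyl phenidate (60 mg/kg); mice housed in pairs on corrugated cardboard in gnawing cages, 5–9 pairs per dose.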

A further test has as its target D(1A) dopamine receptor (Rattus norvegicus, UniProt P18901). Kind of test: Binding affinity for dopamine receptor D1, activity is expressed as IC50 values.
Another test addresses D(2) dopamine receptor (Rattus norvegicus, UniProt P61169). Kind of test: Binding affinity against dopamine receptor D2.
The species entered for test [2] is Rattus norvegicus. Kind of test: In vitro inhibition of [3H]NE uptake in rat occipital lobe (plus temporal cortex) homogenates. It is filed as functional.
The species entered for test [3] is Rattus norvegicus. Kind of test: In vitro inhibition of [3H]dopamine uptake in rat corpus striatum homogenates. Format: functional.
For test [4], the species on record is Rattus norvegicus. Kind of test: In vitro inhibition of [3H]5-HT uptake in rat brain (minus pons, medulla oblongata and cerebellum) homogenates. It is filed as functional.
Setting [5] is: Rattus norvegicus, read-out: ED50.
Where [6] appears, read: Rattus norvegicus, Corpus striatum.

Several values for one entry are separate records, joined by “and”; a condition that tells them apart may be missing. Equal entries are not always repeated.

The term IC50 denotes the concentration that gives 50% inhibition.

Sequence of D(2) dopamine receptor (P61169 whole entry): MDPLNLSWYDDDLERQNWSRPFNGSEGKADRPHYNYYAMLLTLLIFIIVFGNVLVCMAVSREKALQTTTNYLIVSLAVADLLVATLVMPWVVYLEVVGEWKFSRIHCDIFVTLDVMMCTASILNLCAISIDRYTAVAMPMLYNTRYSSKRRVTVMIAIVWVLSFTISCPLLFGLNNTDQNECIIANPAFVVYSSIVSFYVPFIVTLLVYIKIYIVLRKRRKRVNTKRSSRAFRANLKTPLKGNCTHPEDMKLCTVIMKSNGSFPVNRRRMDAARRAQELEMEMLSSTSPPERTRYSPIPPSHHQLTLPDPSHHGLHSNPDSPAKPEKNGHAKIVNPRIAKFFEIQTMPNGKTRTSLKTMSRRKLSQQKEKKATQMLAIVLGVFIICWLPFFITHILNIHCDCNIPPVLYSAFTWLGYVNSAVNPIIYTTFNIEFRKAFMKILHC
Sequence of D(1A) dopamine receptor (P18901 whole entry): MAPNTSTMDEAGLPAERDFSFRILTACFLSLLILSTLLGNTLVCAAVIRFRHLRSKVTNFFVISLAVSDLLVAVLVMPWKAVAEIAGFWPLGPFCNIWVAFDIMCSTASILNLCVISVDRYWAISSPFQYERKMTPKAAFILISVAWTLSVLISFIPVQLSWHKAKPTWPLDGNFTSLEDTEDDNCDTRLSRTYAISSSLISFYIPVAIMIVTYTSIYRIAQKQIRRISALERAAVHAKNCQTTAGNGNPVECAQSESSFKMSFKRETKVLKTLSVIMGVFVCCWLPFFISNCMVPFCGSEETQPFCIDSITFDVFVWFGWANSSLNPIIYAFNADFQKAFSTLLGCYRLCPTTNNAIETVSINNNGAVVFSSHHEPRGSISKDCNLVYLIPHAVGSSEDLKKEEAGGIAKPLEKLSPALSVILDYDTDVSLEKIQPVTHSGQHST

Turning to `CC(C)N1CCN(C2CC(c3ccc(F)cc3)c3ccc(Cl)cc32)CC1(C)C` (stereo in doubt; 29), the ED50 in the test listed under Rattus norvegicus [1] (setting [5]) worked out at 6.9 µmol/kg; in the test filed under Mus musculus, 1.6 µM/kg. In addition, the IC50 on D(1A) dopamine receptor is 0.00082 µM.
`CC1(C)CN(C2CC(c3ccc(F)cc3)c3ccc(Cl)cc32)CCN1CCO` (stereo not given): the ED50 amounted to 3.7 µmol/kg in the test listed under Rattus norvegicus [1] (setting [5]) and 0.34 µmol/kg in the test listed under Mus musculus (Mus musculus, read-out: ED50).
Consider `CN1CCN(C2=Nc3cc(Cl)ccc3Nc3ccccc32)CC1` [CLOZAPINE], for which the ED50 in the test listed under Rattus norvegicus [1] (setting [5]) was greater than 120 µmol/kg; in the test listed under Mus musculus (Mus musculus, read-out: ED50), 98 µmol/kg.
With `CN1CCN(C2CC(c3ccc(F)cc3)c3ccc(Cl)cc32)CC12CCCC2` (stereo in doubt; 34), the ED50 in the test listed under Rattus norvegicus [1] (setting [5]) worked out at 42 µmol/kg; in the test filed under Mus musculus (Mus musculus, read-out: ED50), 1.7 µmol/kg. Further, the IC50 on D(1A) dopamine receptor is 0.00085 µM.
On to `CN1CCN(C2CC(c3ccc(F)cc3)c3c(Cl)cccc32)CC1(C)C` (stereo not given), for which, in the test listed under Mus musculus (Mus musculus, read-out: ED50), the ED50 is greater than 36 µmol/kg.
In the case of `CN1CCN(C2CC(c3ccccc3F)c3ccc(Cl)cc32)CC1(C)C` (stereo not given), the ED50 is greater than 33 µmol/kg in the test filed under Rattus norvegicus [1] (setting [5]) and 34 µmol/kg in the test filed under Mus musculus (Mus musculus, read-out: ED50).
On the same counts, the results for `Fc1ccc(C2CC(N3CCN4CCCCC4C3)c3cc(Cl)ccc32)cc1` (stereo not given) are 4.1 µmol/kg and 14 µmol/kg.
With `CN1CCN(C2CC(c3ccc(F)cc3)c3ccc(C(F)(F)F)cc32)CC1` (stereo not given), the results for the half-maximal inhibitory concentration (IC50) on D(2) dopamine receptor and on D(1A) dopamine receptor were 0.0081 µM and 0.017 µM, respectively.
For the compound `Cc1ccc2c(c1)C(N1CCN(C)C(C)(C)C1)CC2c1ccc(F)cc1` (stereo not given), the ED50 amounted to 33 µmol/kg in the test listed under Rattus norvegicus [1] (setting [5]) and 1.4 µmol/kg in the test listed under Mus musculus (Mus musculus, read-out: ED50).
Regarding `Cc1ccc2c(c1)C(N1CCN(CCO)CC1)CC2c1ccc(F)cc1` (stereo not given), the IC50 at D(2) dopamine receptor came to 0.023 µM; at D(1A) dopamine receptor it was 0.051 µM.
In the case of `OCCN1CCN(C2CC(c3ccc(F)cc3)c3ccc(C(F)(F)F)cc32)CC1` (stereo not given), the IC50 at D(2) dopamine receptor is 0.01 µM; at D(1A) dopamine receptor, 0.023 µM.
On to `CC1CN(C2CC(c3ccc(F)cc3)c3ccc(Cl)cc32)C(C)CN1C` (stereo not given), for which the ED50 is greater than 33 µmol/kg in the test listed under Rattus norvegicus [1] (setting [5]) and greater than 66 µmol/kg in the test filed under Mus musculus (Mus musculus, read-out: ED50). Moreover, the IC50 turned out to be 0.041 µM at D(2) dopamine receptor and 0.019 µM at D(1A) dopamine receptor.
As to `CN1CCN(C2CC(c3ccccc3)c3ccc(Cl)cc32)CC1` (stereo not given), the concentration for half-maximal inhibition (IC50) on D(2) dopamine receptor came out at 0.061 µM; on D(1A) dopamine receptor, 0.016 µM.
Turning to `CC1(C)CN(C2CC(c3ccc(F)cc3)c3ccc(Cl)cc32)CCN1CCCO` (stereo not given), the ED50 in the test listed under Rattus norvegicus [1] (setting [5]) was less than 17 µmol/kg. The half-maximal inhibitory concentration (IC50) on D(2) dopamine receptor was determined as 0.021 µM; at D(1A) dopamine receptor it was 0.0011 µM.
In the case of `CN1CCN(C2CC(c3ccc(F)cc3)c3ccc(Cl)cc32)CC12CCC2` (stereo not given), the ED50 came to 69 µmol/kg in the test listed under Rattus norvegicus [1] (setting [5]) and 1 µmol/kg in the test filed under Mus musculus (Mus musculus, read-out: ED50).
`CCC1(CC)CN(C2CC(c3ccc(F)cc3)c3ccc(Cl)cc32)CCN1C` (stereo not given): the ED50 in the test filed under Rattus norvegicus [1] (setting [5]) was greater than 20 µmol/kg; in the test filed under Mus musculus (Mus musculus, read-out: ED50), greater than 81 µmol/kg.
`OCCN1CCN(C2CC(c3ccc(F)cc3)c3ccc(Cl)cc32)CC12CCCC2` (stereo in doubt; 35): the ED50 in the test listed under Rattus norvegicus [1] amounted to 14 µM/kg; in the test listed under Mus musculus it was 1.6 µM/kg. The figures for the half-maximal inhibitory concentration (IC50) at D(2) dopamine receptor and at D(1A) dopamine receptor were 0.013 µM and 0.0019 µM, respectively.
For `CC(C)c1ccc2c(c1)C(N1CCN(CCO)CC1)CC2c1ccc(F)cc1` (stereo not given), the IC50 on D(2) dopamine receptor came to 0.014 µM; at D(1A) dopamine receptor it was 0.066 µM.
In the case of `Cc1ccc2c(c1)C(N1CCN(C)CC1)CC2c1ccc(F)cc1` (stereo not given), the IC50 on D(2) dopamine receptor is 0.013 µM; on D(1A) dopamine receptor, 0.038 µM.
Turning to `CN1CCN(C2CC(c3ccc(F)cc3)c3ccc(Br)cc32)CC1(C)C` (stereo not given), the ED50 in the test listed under Rattus norvegicus [1] (setting [5]) turned out to be 9.4 µmol/kg; in the test filed under Mus musculus (Mus musculus, read-out: ED50), 1.5 µmol/kg.
Take `CN1CCN(C2CC(c3ccc(F)cc3)c3ccc(Cl)cc32)CC1(C)C` (stereo in doubt; (+)-28): the concentration for half-maximal inhibition (IC50) in the test listed under Rattus norvegicus [2] is 0.068 µM; in the test listed under Rattus norvegicus [3], 0.016 µM; in the test listed under Rattus norvegicus [4] it was greater than 1 µM; on D(1A) dopamine receptor it was 0.62 µM.
As to `CC1(C)CN(C2CC(c3ccsc3)c3ccc(Cl)cc32)CCN1` (stereo in doubt; 54), the ED50 was greater than 35 µM/kg in the test filed under Rattus norvegicus [1] and 6.5 µM/kg in the test filed under Mus musculus.
Turning to `CC1CN(C2CC(c3ccc(F)cc3)c3ccc(Cl)cc32)CCN1C` (stereo not given), the ED50 in the test listed under Rattus norvegicus [1] (setting [5]) was 9.3 µmol/kg; in the test listed under Mus musculus (Mus musculus, read-out: ED50) it was 0.27 µmol/kg.
Regarding `CN1CCN(C2CC(c3ccccc3)c3ccccc32)CC1(C)C` (stereo not given), the ED50 in the test filed under Rattus norvegicus [1] (setting [5]) is greater than 36 µmol/kg; in the test listed under Mus musculus (Mus musculus, read-out: ED50), greater than 36 µmol/kg.
On to `CN1CCN(C2CC(c3ccc(F)cc3)c3ccc(Cl)cc32)CC12CCCCC2` (stereo not given), for which the ED50 in the test listed under Mus musculus (Mus musculus, read-out: ED50) was greater than 80 µmol/kg.
Regarding `Cc1ccc2c(c1)C(N1CCNC(C)(C)C1)CC2c1ccc(F)cc1` (stereo not given), the ED50 in the test filed under Rattus norvegicus [1] (setting [5]) was greater than 29 µmol/kg; in the test listed under Mus musculus (Mus musculus, read-out: ED50), 33 µmol/kg.
Take `OCCN1CCN(C2CC(c3ccc(F)cc3)c3ccc(Cl)cc32)CC12CCCC2` (single isomer, unassigned; (+)): the 50% inhibitory concentration (IC50) was 0.44 µM in the test filed under Rattus norvegicus [2] (Rattus norvegicus), 0.12 µM in the test listed under Rattus norvegicus [3] (setting [6]), 2.4 µM in the test filed under Rattus norvegicus [4] (Rattus norvegicus) and 0.051 µM at D(1A) dopamine receptor.
Regarding `CN1CCN(C2CC(c3ccc(F)cc3)c3ccc(F)cc32)CC1` (stereo not given), the concentration for half-maximal inhibition (IC50) in the test filed under Rattus norvegicus [4] was 0.61 µM and 3.9 µM.
`CN1CCN(C2CC(c3ccc(F)cc3)c3ccc(Cl)cc32)CC12CCCC2` (single isomer, unassigned; (+)): the IC50 stood at 0.69 µM in the test filed under Rattus norvegicus [2] (Rattus norvegicus), 0.15 µM in the test listed under Rattus norvegicus [3] (setting [6]), 1.8 µM in the test listed under Rattus norvegicus [4] (Rattus norvegicus) and 0.0066 µM on D(1A) dopamine receptor.
Consider `OCCN1CCN(C2CC(c3ccccc3)c3ccccc32)CC1` (stereo not given), for which the IC50 at D(2) dopamine receptor worked out at 2.8 µM; on D(1A) dopamine receptor it was 0.73 µM.
Consider `CC(C)N1CCN(C2CC(c3ccc(F)cc3)c3ccc(Cl)cc32)CC1(C)C` (single isomer, unassigned; (+)), for which the IC50 in the test filed under Rattus norvegicus [2] was determined as 0.1 µM; in the test listed under Rattus norvegicus [3], 0.02 µM; in the test filed under Rattus norvegicus [4] it was 2.6 µM; on D(1A) dopamine receptor, 0.052 µM.
For `COc1ccc2c(c1)C(N1CCN(CCO)CC1)CC2c1ccc(F)cc1` (stereo not given), the half-inhibitory concentration (IC50) on D(2) dopamine receptor worked out at 0.086 µM; on D(1A) dopamine receptor, 0.21 µM.
On the same counts, the results for `CSc1ccc2c(c1)C(N1CCN(CCO)CC1)CC2c1ccc(F)cc1` (stereo not given) are 0.013 µM and 0.039 µM.
With `CN1CCN(C2CC(c3ccc(F)cc3)c3ccc(Cl)cc32)CC12CCCC2` (stereo in doubt; (-)-34), the ED50 in the test listed under Rattus norvegicus [1] worked out at 31 µM/kg; in the test listed under Mus musculus, 1.2 µM/kg. This compound also registered an IC50 on D(1A) dopamine receptor of 0.00096 µM.
As for `OCCN1CCN(C2CC(c3ccc(F)cc3)c3ccc(Cl)cc32)CC12CCCC2` (stereo in doubt; (-)-35), the ED50 worked out at 2.7 µM/kg in the test listed under Rattus norvegicus [1] and 0.49 µM/kg in the test listed under Mus musculus. The IC50 at D(2) dopamine receptor stood at 0.005 µM; at D(1A) dopamine receptor, 0.001 µM.
`CN1CCN(C2CC(c3cccc(F)c3)c3ccc(Cl)cc32)CC1(C)C` (stereo not given): the ED50 was greater than 33 µmol/kg in the test filed under Rattus norvegicus [1] (setting [5]) and greater than 33 µmol/kg in the test filed under Mus musculus (Mus musculus, read-out: ED50).
Regarding `CC1CN(C2CC(c3ccc(F)cc3)c3ccc(Cl)cc32)CC(C)N1C` (stereo not given), the ED50 in the test filed under Rattus norvegicus [1] (setting [5]) was greater than 36 µmol/kg; in the test filed under Mus musculus (Mus musculus, read-out: ED50), 53 µmol/kg. Moreover, the 50% inhibitory concentration (IC50) on D(2) dopamine receptor came to 0.12 µM; on D(1A) dopamine receptor, 0.013 µM.
For `CN1CCN(C2CC(c3ccc(F)cc3)c3cccc(Cl)c32)CC1(C)C` (stereo not given), the ED50 in the test listed under Rattus norvegicus [1] (setting [5]) was greater than 41 µmol/kg; in the test listed under Mus musculus (Mus musculus, read-out: ED50), greater than 41 µmol/kg.
On to `CN1CCN(C2CC(c3ccc(F)cc3)c3ccc(C(F)(F)F)cc32)CC1(C)C` (stereo not given), for which the ED50 in the test listed under Rattus norvegicus [1] (setting [5]) was found to be 5.2 µmol/kg; in the test listed under Mus musculus (Mus musculus, read-out: ED50) it was 0.99 µmol/kg.
Turning to `CS(=O)(=O)c1ccc2c(c1)C(N1CCN(CCO)CC1)CC2c1ccc(F)cc1` (stereo not given), the IC50 at D(2) dopamine receptor is 0.042 µM; at D(1A) dopamine receptor, 0.69 µM.
As to `OCCN1CCN(C2CC(c3ccc(F)cc3)c3ccc(F)cc32)CC1` (stereo not given), the IC50 on D(2) dopamine receptor stood at 0.082 µM; on D(1A) dopamine receptor it was 0.016 µM.
On D(1A) dopamine receptor, `OCCN1CCN(C2CC(c3ccc(F)cc3)c3cccc(Cl)c32)CC1` (stereo not given) returned a 50% inhibitory concentration (IC50) of 0.13 µM.

Values taken from ChEMBL document CHEMBL1128174, “Enhanced D1 affinity in a series of piperazine ring substituted 1-piperazino-3-arylindans with potential atypical antipsychotic activity” (J Med Chem, 1995).
